Assay results as given in ChEMBL document CHEMBL2331505, “Synthesis of quinoline derivatives: discovery of a potent and selective phosphodiesterase 5 inhibitor for the treatment of Alzheimer's disease” (Eur J Med Chem, 2013).
Blank lines part the entries; values can stand above or below the compound they belong to.

Tests used:
[1] = biological target: cGMP-specific 3',5'-cyclic phosphodiesterase (Homo sapiens, UniProt O76074); assay: Inhibition of PDE5 (unknown origin) using FAM-cGMP as substrate after 60 mins by fluorescence assay
[2] = biological target: Phosphodiesterase 8 (Homo sapiens, UniProt O95263+O60658); assay: Inhibition of PDE8 (unknown origin) using FAM-cAMP as substrate after 60 mins by fluorescence assay; assay type: protein assay
[3] = biological target: Phosphodiesterase 6; assay: Inhibition of PDE6 (unknown origin) using FAM-cGMP as substrate after 60 mins by fluorescence assay; assay type: protein assay, Homo sapiens
[4] = system: Mus musculus; assay: Reversal of contextual fear memory deficit in APP/PS1 transgenic mouse assessed as increase in freezing behavior at 3 mg/kg, ip after 3 weeks (reference value: 10%); assay type: functional; details: route intraperitoneal
[5] = biological target: Phosphodiesterase 4 (Homo sapiens, UniProt P27815+Q08499+Q07343+Q08493); assay: Inhibition of PDE4 (unknown origin) using FAM-cAMP as substrate after 60 mins by fluorescence assay; assay type: protein assay
[6] = biological target: Dual 3',5'-cyclic-AMP and -GMP phosphodiesterase 11A (Homo sapiens, UniProt Q9HCR9); assay: Inhibition of PDE11 (unknown origin) using FAM-cGMP and FAM-cAMP as substrate after 60 mins by fluorescence assay
Dual 3',5'-cyclic-AMP and -GMP phosphodiesterase 11A, sequence (Q9HCR9 whole entry): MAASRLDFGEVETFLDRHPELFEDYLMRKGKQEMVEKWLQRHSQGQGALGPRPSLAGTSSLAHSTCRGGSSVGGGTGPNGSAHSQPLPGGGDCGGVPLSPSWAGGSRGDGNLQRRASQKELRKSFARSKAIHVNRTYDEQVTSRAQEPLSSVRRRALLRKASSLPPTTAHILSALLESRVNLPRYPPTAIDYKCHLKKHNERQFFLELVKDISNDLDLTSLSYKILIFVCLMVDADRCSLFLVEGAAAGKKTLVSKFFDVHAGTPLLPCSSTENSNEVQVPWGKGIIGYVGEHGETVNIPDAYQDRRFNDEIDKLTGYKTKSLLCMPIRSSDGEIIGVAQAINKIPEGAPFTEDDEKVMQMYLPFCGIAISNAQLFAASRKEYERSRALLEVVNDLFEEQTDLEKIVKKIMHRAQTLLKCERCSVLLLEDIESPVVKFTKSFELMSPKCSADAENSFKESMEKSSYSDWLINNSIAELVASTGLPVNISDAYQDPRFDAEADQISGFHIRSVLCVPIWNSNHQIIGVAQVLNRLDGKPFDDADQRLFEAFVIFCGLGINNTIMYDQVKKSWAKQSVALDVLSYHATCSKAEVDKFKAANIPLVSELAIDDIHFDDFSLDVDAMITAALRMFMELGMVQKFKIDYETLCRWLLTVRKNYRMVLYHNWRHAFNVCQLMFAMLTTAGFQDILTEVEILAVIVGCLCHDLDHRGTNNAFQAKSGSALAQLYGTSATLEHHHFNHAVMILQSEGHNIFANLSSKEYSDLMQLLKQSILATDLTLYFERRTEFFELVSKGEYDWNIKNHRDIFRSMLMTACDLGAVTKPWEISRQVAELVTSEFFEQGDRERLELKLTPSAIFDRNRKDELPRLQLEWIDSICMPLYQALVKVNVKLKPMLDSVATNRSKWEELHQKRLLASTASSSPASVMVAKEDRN

[7] = system: Brain; assay: AUC (0 to t) in mouse brain at 50 mg/kg, po; assay type: ADME, organism-based; design: dose 50 mg/kg, route oral; details: in vivo
Procedure, shortened: (§1)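 Male BALB/c mice dosed once orally at 50 mg/kg in 0.05% aqueous methylcellulose. Blood (retro-orbital, heparin) and brain were taken at 0, 0.25, 0.5, 1, 2 and 4 h, three mice per time point. Plasma and methanol brain homogenate were extracted with methanol plus internal standard and analysed by LC/MS/MS. Quantitation used analyte/internal standard peak-area ratios with weighted (1/x2) linear regression.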

[8] = biological target: Phosphodiesterase 1 (Homo sapiens, UniProt P54750+Q01064+Q14123); assay: Inhibition of PDE1 (unknown origin) using FAM-cGMP and FAM-cAMP as substrate after 60 mins by fluorescence assay; assay type: protein assay
[9] = species: Homo sapiens; assay: Selectivity ratio of IC50 for PDE11 (unknown origin) to IC50 for PDE5 (unknown origin)
[10] = species: Homo sapiens; assay: Selectivity ratio of IC50 for PDE3 (unknown origin) to IC50 for PDE5 (unknown origin)
[11] = system: Mus musculus; assay: Inhibition of PDE5 in C57Bl6 mouse assessed as increase in electric shock-induced hippocampal cGMP level measured per mg of protein at 3 mg/kg, ip administered 30 mins prior to electric shock induction measured after 3 mins (reference value: 0.46 0.0385 pmol); assay type: functional, Hippocampus; details: route intraperitoneal
Procedure, shortened: (§2)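 Male and female C57Bl6 mice, 2–3 months old, 20–25 g, received 3 mg/kg i.p. in 2% DMSO/2% Tween or vehicle alone. Foot shock was given 30 min later. Mice were killed 10 s, 1 min or 3 min after shock and the hippocampus was snap-frozen. cGMP was measured by enzyme immunoassay in duplicate and normalised to BCA protein; n=3 per group.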

[12] = system: Mus musculus; assay: Reversal of post synaptic dysfunction in APP/PS1 transgenic mouse assessed as increase in theta burst-induced long term potentiation at 3 mg/kg/day, ip administered 3 weeks measured after 9 to 12 weeks […] (reference value: 112.29 9.12%); assay type: functional; details: route intraperitoneal
[13] = biological target: cGMP-dependent 3',5'-cyclic phosphodiesterase (Homo sapiens, UniProt O00408); assay: Inhibition of PDE2 (unknown origin) using FAM-cGMP and FAM-cAMP as substrate after 60 mins by fluorescence assay
cGMP-dependent 3',5'-cyclic phosphodiesterase, sequence (O00408 whole entry): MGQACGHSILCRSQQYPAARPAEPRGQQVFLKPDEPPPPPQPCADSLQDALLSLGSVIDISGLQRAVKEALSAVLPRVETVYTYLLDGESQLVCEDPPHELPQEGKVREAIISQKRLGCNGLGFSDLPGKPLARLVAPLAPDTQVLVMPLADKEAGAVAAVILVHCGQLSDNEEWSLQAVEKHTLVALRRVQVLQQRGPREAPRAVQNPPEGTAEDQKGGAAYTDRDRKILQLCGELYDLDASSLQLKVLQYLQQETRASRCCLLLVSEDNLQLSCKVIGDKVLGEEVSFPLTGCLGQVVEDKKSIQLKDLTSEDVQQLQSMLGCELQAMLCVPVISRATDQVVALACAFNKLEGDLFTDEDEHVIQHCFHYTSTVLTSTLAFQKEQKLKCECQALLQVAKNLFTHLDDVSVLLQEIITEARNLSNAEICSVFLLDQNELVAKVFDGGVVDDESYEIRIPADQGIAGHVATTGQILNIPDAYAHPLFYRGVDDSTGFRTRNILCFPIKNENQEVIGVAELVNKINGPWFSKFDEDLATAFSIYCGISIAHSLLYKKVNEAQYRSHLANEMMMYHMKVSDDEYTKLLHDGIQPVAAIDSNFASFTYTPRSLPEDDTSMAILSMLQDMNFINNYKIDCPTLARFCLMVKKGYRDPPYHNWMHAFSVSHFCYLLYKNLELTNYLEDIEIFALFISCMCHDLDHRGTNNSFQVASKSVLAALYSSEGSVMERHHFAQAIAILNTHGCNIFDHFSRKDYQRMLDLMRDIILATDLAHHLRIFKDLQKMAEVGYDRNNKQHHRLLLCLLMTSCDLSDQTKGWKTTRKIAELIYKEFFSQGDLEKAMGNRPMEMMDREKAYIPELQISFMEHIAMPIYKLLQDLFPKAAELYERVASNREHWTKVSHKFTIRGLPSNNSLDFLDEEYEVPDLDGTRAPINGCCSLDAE

[14] = system: Brain; assay: Mean residence time in mouse brain at 50 mg/kg, po; assay type: ADME, organism-based; design: dose 50 mg/kg, route oral; details: in vivo; procedure, shortened: as §1
[15] = system: Plasma; assay: Cmax in mouse plasma at 50 mg/kg, po; assay type: ADME, organism-based; design: dose 50 mg/kg, route oral; details: in vivo; procedure, shortened: as §1
[16] = system: Plasma; assay: AUC (0 to infinity) in mouse plasma at 50 mg/kg, po; assay type: ADME, organism-based; design: time infinity, dose 50 mg/kg, route oral; details: in vivo; procedure, shortened: as §1
[17] = system: Plasma; assay: AUC (0 to t) in mouse plasma at 50 mg/kg, po; assay type: ADME, organism-based; design: dose 50 mg/kg, route oral; details: in vivo; procedure, shortened: as §1
[18] = species: Homo sapiens; assay: Selectivity ratio of IC50 for PDE6 (unknown origin) to IC50 for PDE5 (unknown origin)
[19] = Ratio of Cmax in mouse brain to Cmax in mouse plasma; assay type: ADME, cell-free
Procedure, shortened: (§3)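 Male BALB/c mice given 50 mg/kg p.o. in 0.05% methylcellulose aqueous solution. Blood (retro-orbital, heparin) and brain taken at 0, 0.25, 0.5, 1.0, 2.0 and 4.0 h, three mice per time point. Plasma and methanol brain homogenate extracted with internal standard and quantified by LC/MS/MS (peak area ratio, weighted linear regression). Ratio is brain over plasma parameter.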

[20] = species: Homo sapiens; assay: Selectivity ratio of IC50 for PDE9 (unknown origin) to IC50 for PDE5 (unknown origin)
[21] = system: Mus musculus; assay: Reversal of contextual fear memory deficit in amyloid beta42-infused mouse assessed as increase in freezing behavior at 3 to 10 mg/kg, po administered immediately post electric shock measured after 24 hrs (reference value: 10%); assay type: functional; details: dose mg/kg 3-10
Procedure, shortened: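 Aβ42 (200 nM, 1 μl over 1 min) or vehicle was infused bilaterally into the dorsal hippocampus through cannulas implanted 6–8 days earlier under Avertin. Infusion was 15 min before foot-shock training. Compound was given at 3 or 10 mg/kg p.o. immediately after training. Freezing was scored for 5 min in the same chamber 24 h later.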

[22] = system: Mus musculus; assay: Inhibition of PDE5 in C57Bl6 mouse assessed as increase in electric shock-induced hippocampal cGMP level measured per mg of protein at 3 mg/kg, ip administered 30 mins prior to electric shock induction measured after 10 secs (reference value: 0.318 0.0145 pmol); assay type: functional, Hippocampus; details: route intraperitoneal; procedure, shortened: as §2
[23] = system: Hippocampus; assay: Reversal of amyloid beta42-induced post synaptic dysfunction in mouse hippocampal assessed as increase in theta burst-induced long term potentiation at 50 nM incubated 10 mins prior to theta burst induction measured after 60 mins for 5 mins by electrophysiological assay (reference value: 144.65 9.99%); assay type: functional
[24] = system: Mus musculus; assay: Inhibition of PDE5 in C57Bl6 mouse assessed as increase in electric shock-induced hippocampal cGMP level measured per mg of protein at 3 mg/kg, ip administered 30 mins prior to electric shock induction measured after 1 min (reference value: 0.41 0.028 pmol); assay type: functional, Hippocampus; details: route intraperitoneal; procedure, shortened: as §2
[25] = system: Brain; assay: Tmax in mouse brain at 50 mg/kg, po; assay type: ADME, organism-based; design: dose 50 mg/kg, route oral; details: in vivo; procedure, shortened: as §1
[26] = system: Brain; assay: AUC (0 to infinity) in mouse brain at 50 mg/kg, po; assay type: ADME, organism-based; design: dose 50 mg/kg, route oral, time infinity; details: in vivo; procedure, shortened: as §1
[27] = species: Homo sapiens; assay: Selectivity ratio of IC50 for PDE4 (unknown origin) to IC50 for PDE5 (unknown origin)
[28] = species: Homo sapiens; assay: Selectivity ratio of IC50 for PDE10 (unknown origin) to IC50 for PDE5 (unknown origin)
[29] = Ratio of AUC (0 to t) in mouse brain to AUC (0 to t) in mouse plasma; assay type: ADME, cell-free; procedure, shortened: as §3
[30] = biological target: Phosphodiesterase 7 (Homo sapiens, UniProt Q13946+Q9NP56); assay: Inhibition of PDE7 (unknown origin) using FAM-cAMP as substrate after 60 mins by fluorescence assay; assay type: protein assay
[31] = system: Hippocampus; assay: Reversal of post synaptic dysfunction in APP/PS1 transgenic mouse hippocampal assessed as increase in theta burst-induced long term potentiation at 50 nM incubated 10 mins prior to theta burst induction measured after 2 hrs for 5 mins by electrophysiological assay (reference value: 145.84 7.78%); assay type: functional
Procedure, shortened: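 Transverse hippocampal slices (400 μm) from APP/PS1 mice were kept in an interface chamber at 29 °C and perfused with aerated ACSF, pH 7.4. Compound (50 nM) was bath-applied for 10 min before tetanus. CA1 fEPSP slopes were expressed as % of baseline, averaged over the last 5 min of a 2 h recording.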

[32] = biological target: cAMP and cAMP-inhibited cGMP 3',5'-cyclic phosphodiesterase 10A (Homo sapiens, UniProt Q9Y233); assay: Inhibition of PDE10 (unknown origin) using FAM-cGMP and FAM-cAMP as substrate after 60 mins by fluorescence assay
cAMP and cAMP-inhibited cGMP 3',5'-cyclic phosphodiesterase 10A, sequence (Q9Y233 whole entry): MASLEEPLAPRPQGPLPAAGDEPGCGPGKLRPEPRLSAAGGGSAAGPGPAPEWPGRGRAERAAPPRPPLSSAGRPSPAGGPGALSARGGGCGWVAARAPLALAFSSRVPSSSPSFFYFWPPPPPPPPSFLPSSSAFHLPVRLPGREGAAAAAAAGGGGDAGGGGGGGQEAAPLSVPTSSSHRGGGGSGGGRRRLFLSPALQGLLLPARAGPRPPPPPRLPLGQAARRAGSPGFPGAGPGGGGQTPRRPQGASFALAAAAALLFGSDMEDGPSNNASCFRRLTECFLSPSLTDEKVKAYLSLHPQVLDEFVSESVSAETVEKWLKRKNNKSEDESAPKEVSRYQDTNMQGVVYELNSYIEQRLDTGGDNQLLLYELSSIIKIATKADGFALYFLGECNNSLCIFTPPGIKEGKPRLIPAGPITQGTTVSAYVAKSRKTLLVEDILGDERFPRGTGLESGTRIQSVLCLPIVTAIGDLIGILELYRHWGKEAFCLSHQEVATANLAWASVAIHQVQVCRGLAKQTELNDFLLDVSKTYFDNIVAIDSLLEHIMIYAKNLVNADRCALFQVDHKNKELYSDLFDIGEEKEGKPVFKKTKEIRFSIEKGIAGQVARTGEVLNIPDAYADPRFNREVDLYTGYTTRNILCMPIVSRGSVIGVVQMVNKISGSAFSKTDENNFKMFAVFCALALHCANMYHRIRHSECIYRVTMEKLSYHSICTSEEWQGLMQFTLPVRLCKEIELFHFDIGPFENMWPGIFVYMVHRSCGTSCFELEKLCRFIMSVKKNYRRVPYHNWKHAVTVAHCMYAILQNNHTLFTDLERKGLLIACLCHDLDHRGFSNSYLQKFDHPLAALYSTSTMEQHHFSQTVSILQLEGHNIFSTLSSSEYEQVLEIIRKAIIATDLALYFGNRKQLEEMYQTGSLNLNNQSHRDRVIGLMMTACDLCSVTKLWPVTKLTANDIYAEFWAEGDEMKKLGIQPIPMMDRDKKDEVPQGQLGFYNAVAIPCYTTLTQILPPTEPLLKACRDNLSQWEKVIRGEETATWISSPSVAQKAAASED

[33] = system: Mus musculus; assay: Reversal of contextual fear memory deficit in APP/PS1 transgenic mouse assessed as increase in freezing behavior at 3 mg/kg/day, ip administered 3 weeks measured after 9 to 12 weeks […] (reference value: 10%); assay type: functional; details: route intraperitoneal
[34] = species: Homo sapiens; assay: Selectivity ratio of IC50 for PDE1 (unknown origin) to IC50 for PDE5 (unknown origin)
[35] = Cmax in mouse brain at 50 mg/kg, po; assay type: ADME, organism-based; design: dose 50 mg/kg, route oral; procedure, shortened: as §1
[36] = species: Homo sapiens; assay: Selectivity ratio of IC50 for PDE2 (unknown origin) to IC50 for PDE5 (unknown origin)
[37] = Ratio of AUC (0 to infinity) in mouse brain to AUC (0 to infinity) in mouse plasma; assay type: ADME, cell-free; procedure, shortened: as §3
[38] = species: Homo sapiens; assay: Selectivity ratio of IC50 for PDE8 (unknown origin) to IC50 for PDE5 (unknown origin)
[39] = species: Homo sapiens; assay: Selectivity ratio of IC50 for PDE7 (unknown origin) to IC50 for PDE5 (unknown origin)
[40] = biological target: High affinity cGMP-specific 3',5'-cyclic phosphodiesterase 9A (Homo sapiens, UniProt O76083); assay: Inhibition of PDE9 (unknown origin) using FAM-cGMP as substrate after 60 mins by fluorescence assay
High affinity cGMP-specific 3',5'-cyclic phosphodiesterase 9A, sequence (O76083 whole entry): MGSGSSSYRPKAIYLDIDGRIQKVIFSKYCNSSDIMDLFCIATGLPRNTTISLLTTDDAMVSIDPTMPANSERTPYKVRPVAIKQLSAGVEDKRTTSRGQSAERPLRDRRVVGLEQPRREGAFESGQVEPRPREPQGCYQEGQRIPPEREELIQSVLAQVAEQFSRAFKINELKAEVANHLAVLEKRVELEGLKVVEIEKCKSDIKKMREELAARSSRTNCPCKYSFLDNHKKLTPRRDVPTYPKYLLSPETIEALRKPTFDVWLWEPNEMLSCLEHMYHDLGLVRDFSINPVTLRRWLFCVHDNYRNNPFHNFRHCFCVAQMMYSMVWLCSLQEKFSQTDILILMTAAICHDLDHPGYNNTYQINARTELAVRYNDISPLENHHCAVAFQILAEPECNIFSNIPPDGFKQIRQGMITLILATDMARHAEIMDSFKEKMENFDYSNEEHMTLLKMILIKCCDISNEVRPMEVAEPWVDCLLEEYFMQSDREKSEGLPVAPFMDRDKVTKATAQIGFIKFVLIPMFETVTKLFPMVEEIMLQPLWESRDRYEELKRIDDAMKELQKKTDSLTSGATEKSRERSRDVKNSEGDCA

[41] = biological target: Phosphodiesterase 3 (Homo sapiens, UniProt Q14432+Q13370); assay: Inhibition of PDE3 (unknown origin) using FAM-cGMP and FAM-cAMP as substrate after 60 mins by fluorescence assay; assay type: protein assay
[42] = system: Plasma; assay: Mean residence time in mouse plasma at 50 mg/kg, po; assay type: ADME, organism-based; design: dose 50 mg/kg, route oral; details: in vivo
[43] = system: Plasma; assay: Tmax in mouse plasma at 50 mg/kg, po; assay type: ADME, organism-based; design: dose 50 mg/kg, route oral; details: in vivo; procedure, shortened: as §1

IC50 [1]: 0.0043 µM
Compound: COc1ccc(CNc2c(CO)cnc3c(NCCN(C)C)cc(C#N)cc23)cc1Cl

IC50 [2]: > 10 µM
Compound: CCCc1nc(C)c2c(=O)nc(-c3cc(S(=O)(=O)N4CCN(CC)CC4)ccc3OCC)[nH]n12

IC50 [1]: 0.0041 µM
Compound: COc1ccc(CNc2c(CO)cnc3c(NC4CC4)cc(C#N)cc23)cc1Cl

Compound: COc1ccc(CNc2c(CO)cnc3c(C4CC4)cc(C#N)cc23)cc1Cl
IC50 [3]: 0.339 µM | Activity [4]: 30% | IC50 [5]: > 10 µM | IC50 [6]: > 10 µM | AUCt [7]: 418 ng·h/g | IC50 [8]: > 10 µM | Ratio IC50 [9]: > 10000 | Ratio IC50 [10]: > 10000 | Activity [11]: 0.89 pmol | Activity [12]: 180.9% | IC50 [13]: > 10 µM | MRT [14]: 1.66 h | Cmax [15]: 1022 ng/mL | AUC [16]: 1133 ng·h/mL | AUCt [17]: 1014 ng·h/mL | Ratio IC50 [18]: 1260 | Ratio [19]: 0.38 | Ratio IC50 [20]: > 10000 | Activity [21]: 30% | Activity [22]: 0.83 pmol | Activity [23]: 192.63% | Activity [24]: 0.69 pmol | Tmax [25]: 0.5 h | AUC [26]: 420 ng·h/g | Ratio IC50 [27]: > 10000 | Ratio IC50 [28]: > 10000 | Ratio AUC [29]: 0.41 | IC50 [30]: > 10 µM | Activity [31]: 180.85% | IC50 [32]: > 10 µM | IC50 [2]: > 10 µM | Activity [33]: 30% | Ratio IC50 [34]: > 10000 | Cmax [35]: 385 ng/g | Ratio IC50 [36]: > 10000 | Ratio AUC [37]: 0.37 | Ratio IC50 [38]: > 10000 | Ratio IC50 [39]: > 10000 | IC50 [40]: > 10 µM | IC50 [41]: > 10 µM | MRT [42]: 1.61 h | Tmax [43]: 0.5 h
